Measurements reported in paper PMC6146878 (Molecules : A Journal of Synthetic Chemistry and Natural …, 2003).

Test: Interaction with DPPH
Procedure, shortened: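 DPPH 0.1 mM in absolute ethanol mixed with an equal volume of test compound in ethanol (0.1 mM); ethanol-only control. Kept at room temperature; absorbance at 517 nm recorded after 20 and 60 min. At least triplicate.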

| SMILES | DPPH (0.1 mmol/L) 20min [%] |
| --- | --- |
| CC(Cc1ccc(O)c(O)c1)C(C)Cc1ccc(O)c(O)c1 (centres unmarked) [NDGA, nor-dihydroguaeretic acid] | 94 |
| CC(=O)Oc1ccccc1C(=O)O [ASA, Acetyl salicylic acid] | 80.5 |
